According to ChEMBL document CHEMBL1123113, “"Reverse" and "symmetrical" analogues of actinomycin D: metabolic activation and in vitro and in vivo tumor growth inhibitory activities” (J Med Chem, 1985):
pIC50: −log10 of the molar value.

Assays:
Rattus norvegicus [1] = species: Rattus norvegicus; assay: (§1) Compound tested for adrenochrome formation in rat hepatic mycrosomal incubation; format: functional
Procedure, shortened: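 Superoxide read as adrenochrome from epinephrine (in 0.01 N HCl) with phenobarbital-induced rat liver microsomes (300 µg) at 37 °C; NADPH 0.4 mM added to sample cuvette after 1 min. Rate at 480 nm (ε 4.02 mM-1 cm-1); drug ≤100 µM in 150 mM KCl-50 mM Tris pH 7.4; % stimulation over basal rate; triplicate, mean ± standard error.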

Rattus norvegicus [2] = species: Rattus norvegicus; assay: (§2) Compound tested for NADPH oxidation in rat hepatic mycrosomal incubation; format: functional
Procedure, shortened: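 Phenobarbital-induced rat liver microsomes (300 µg), 37 °C, no epinephrine; NADPH 0.4 mM added to sample cuvette only. A340 followed; % oxidation = (1 − A340/A'340)×100 vs cuvette not activated by microsomes; % stimulation = (drug rate − basal rate)/basal rate ×100. Drugs in 150 mM KCl-50 mM Tris pH 7.4; triplicate analyses, mean ± standard error.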

[3] = Minimum tolerated dose is the lethal dose for 10% normal mice for deaths during 21 days; format: ADME, organism-based; conditions: mouse, in vivo
Procedure, shortened: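 Tumor-free male BDF1 mice (18–22 g) received a broad dose range ip in 5% dimethyl sulfoxide-saline on days 1, 5 and 9. Deaths were recorded over 21 days. The LD10 (dose killing 10% of animals) was calculated from a plot of log-dose vs. percent mortality.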

[4] = Therapeutic index (MTD/MED) value of the compound; conditions: read-out: TI
P388 [5] = assay: Inhibition of DNA synthesis was measured as the concentration required to cause 50% reduction (in 1h) in methyl [3H]thymidine incorporation into acid precipitable material using P388 cells; format: functional, cell-based; conditions: Mus musculus
Procedure, shortened: (§3)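 P388 cells were exposed for 1 h. IC50 (µM) was taken as 50% reduction of methyl-[3H]thymidine (DNA) or 2-[14C]uridine (RNA) incorporation into acid-precipitable material. The ratio is IC50 DNA divided by IC50 RNA.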

P388 [6] = assay: Inhibition of RNA synthesis was measured as the concentration required to cause 50% reduction (in 1h) in 2-[14C]uridine incorporation into acid precipitable material using P388 cells; format: functional, cell-based; conditions: Mus musculus, P388, 1 h
[7] = IC50 DNA/IC50 RNA ratio of the compound; format: functional; procedure, shortened: as §3
Rattus norvegicus [8] = species: Rattus norvegicus; assay: as §2; format: functional; remark: listed apart in the source
Procedure, shortened: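 Phenobarbital-induced male Sprague-Dawley rat liver microsomes were placed in both cuvettes, without epinephrine. NADPH 0.4 mM was added to the sample side only, and absorbance was read at 340 nm. Percent stimulation = (drug rate − basal)/basal × 100. Values are the average ± standard errors of triplicates.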

Rattus norvegicus [9] = species: Rattus norvegicus; assay: as §1; format: functional; remark: listed apart in the source
Procedure, shortened: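 Adrenochrome assay for superoxide: epinephrine in 0.01 N HCl plus 300 µg of phenobarbital-induced rat liver microsomes at 37 °C. NADPH 0.4 mM was added to the sample side 1 min later, and the rate was read at 480 nm (ε 4.02 mM−1 cm−1). Drugs were at ≤100 µM, made in 150 mM KCl–50 mM Tris, pH 7.4. Percent stimulation is over basal rate, in triplicate.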

CCN(CC)C(=O)c1c2nc3c(C(=O)N(CC)CC)c(N)c(O)c(C)c3oc-2c(C)c(=O)c1N
adrenochrome formation (Rattus norvegicus [1]): 2.13 nM min-1 (mg of protein)-1
NADPH oxidation (Rattus norvegicus [2]): 8.9 nM min-1 (mg of protein)-1

Cc1c2oc3c(C)c(O)c(N)c(C(=O)N[C@@H]4C(=O)N[C@H](C(C)C)C(=O)N5CCC[C@H]5C(=O)N(C)CC(=O)N(C)[C@@H](C(C)C)C(=O)O[C@@H]4C)c3nc-2c(C(=O)N[C@@H]2C(=O)N[C@H](C(C)C)C(=O)N3CCC[C@H]3C(=O)N(C)CC(=O)N(C)[C@@H](C(C)C)C(=O)O[C@@H]2C)c(N)c1=O
MTD at 504 h [3]: 2.4 mg/kg
selectivity ratio [4]: 96
pIC50 (P388 [5]): 5.95
pIC50 (P388 [6]): 5.94

Cc1c2oc3c(C)c(O)c(N)c(C(=O)N[C@@H]4C(=O)N[C@H](C(C)C)C(=O)N5CCC[C@H]5C(=O)N(C)CC(=O)N(C)[C@@H](C(C)C)C(=O)O[C@@H]4C)c3nc-2c(C(=O)N[C@@H]2C(=O)N[C@H](C(C)C)C(=O)N3CCC[C@H]3C(=O)N(C)CC(=O)N(C)[C@@H](C(C)C)C(=O)O[C@@H]2C)cc1=O
MTD at 504 h [3]: 3.5 mg/kg
selectivity ratio [4]: 13
pIC50 (P388 [5]): 5.29
pIC50 (P388 [6]): 5.29

Cc1nc2c(C(=O)N[C@H]3C(=O)N[C@@H](C(C)C)C(=O)N4CCC[C@H]4C(=O)N(C)CC(=O)N(C)[C@H](C(C)C)C(=O)O[C@H]3C)c3nc4c(C(=O)N[C@@H]5C(=O)N[C@H](C(C)C)C(=O)N6CCC[C@@H]6C(=O)N(C)CC(=O)N(C)[C@@H](C(C)C)C(=O)O[C@@H]5C)c(N)c(=O)c(C)c-4oc3c(C)c2o1
Ratio [7]: 11.2

CCN(CC)C(=O)c1c2nc3c(C(=O)N(CC)CC)c4nc(C)oc4c(C)c3oc-2c(C)c(=O)c1N
NADPH oxidation (Rattus norvegicus [8]): 8.9 nM min-1 (mg of protein)-1
adrenochrome formation (Rattus norvegicus [9]): 2.13 nM min-1 (mg of protein)-1

Cc1c2oc3c(C)ccc(C(=O)N[C@@H]4C(=O)N[C@H](C(C)C)C(=O)N5CCC[C@@H]5C(=O)NCC(=O)N[C@@H](C(C)C)C(=O)O[C@@H]4C)c3nc-2c(C(=O)N[C@H]2C(=O)N[C@@H](C(C)C)C(=O)N3CCC[C@H]3C(=O)NCC(=O)N[C@H](C(C)C)C(=O)O[C@H]2C)c(N)c1=O
Ratio [7]: 22.4

CCN(CC)C(=O)c1cc(=O)c(C)c2oc3c(C)c4oc(-c5ccccc5)nc4c(C(=O)N(CC)CC)c3nc1-2
NADPH oxidation (Rattus norvegicus [8]): 8.9 nM min-1 (mg of protein)-1
adrenochrome formation (Rattus norvegicus [9]): 2.13 nM min-1 (mg of protein)-1
